In the library only some 2.5% were active in any assay of this set; here they are far more common.
MBD2 DNA inh: inhibitors of MBD2 binding to methylated DNA, primary screen, biochemical, TR-FRET, DNA-binding domain, human | MBD2 binding to methylated oligonucleotide | inhibition, % at 4.4 µM | Methyl-CpG-binding domain protein 2 (Homo sapiens), Q9UBB5 | 0.31% of 370,000 active | AID 686964, 2013; in the data active = inhibition above about 13%
UHRF1 MBD2 ctr: UHRF1 methylated DNA binding inhibitors, primary screen, counter-screen for MBD2 inhibitor project, biochemical, TR-FRET, human UHRF1, single concentration; 0.75% of 370,000 active; UHRF1 binding to methylated oligo; E3 ubiquitin-protein ligase UHRF1 (Homo sapiens), Q96T88; inhibition, % at 4.4 µM; in the data active = inhibition above about 21%;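 note: UHRF1 SRA domain binding a hemimethylated CpG hairpin DNA probe; 0% = median of test compound wells and 100% = reference inhibitor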
Pemphigus Ab inh: inhibitors of pemphigus antibody binding to DSG3, primary screen, biochemical, bead-based, flow cytometry, scFv-GFP. Desmoglein-3 (Homo sapiens), P32926. DSG3-coupled beads, scFv-anti-DSG3-GFP binding; active compounds read low. binding (percent of control), % at 10 µM. 0.48% of 310,000 active. AID 588358, 2011;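 active = binding more than 3 SD below its plate's average and above zero; inconclusive = below that plate limit but binding exactly zero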;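 note: hits lower antibody fragment binding to DSG3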
DNMT1 inh: human DNMT1 methyltransferase inhibitors, primary screen, biochemical, molecular beacon, fluorescence, HinP1I cleavage, uHTS. DNA (cytosine-5)-methyltransferase 1 (Homo sapiens), P26358. inhibition (reported as % activation of signal), % at 10 µM. 0.83% of 360,000 active. AID 588458, 2011; in the data active = inhibition above about 50%
Target sequence (P26358 504-1616 limits assumed): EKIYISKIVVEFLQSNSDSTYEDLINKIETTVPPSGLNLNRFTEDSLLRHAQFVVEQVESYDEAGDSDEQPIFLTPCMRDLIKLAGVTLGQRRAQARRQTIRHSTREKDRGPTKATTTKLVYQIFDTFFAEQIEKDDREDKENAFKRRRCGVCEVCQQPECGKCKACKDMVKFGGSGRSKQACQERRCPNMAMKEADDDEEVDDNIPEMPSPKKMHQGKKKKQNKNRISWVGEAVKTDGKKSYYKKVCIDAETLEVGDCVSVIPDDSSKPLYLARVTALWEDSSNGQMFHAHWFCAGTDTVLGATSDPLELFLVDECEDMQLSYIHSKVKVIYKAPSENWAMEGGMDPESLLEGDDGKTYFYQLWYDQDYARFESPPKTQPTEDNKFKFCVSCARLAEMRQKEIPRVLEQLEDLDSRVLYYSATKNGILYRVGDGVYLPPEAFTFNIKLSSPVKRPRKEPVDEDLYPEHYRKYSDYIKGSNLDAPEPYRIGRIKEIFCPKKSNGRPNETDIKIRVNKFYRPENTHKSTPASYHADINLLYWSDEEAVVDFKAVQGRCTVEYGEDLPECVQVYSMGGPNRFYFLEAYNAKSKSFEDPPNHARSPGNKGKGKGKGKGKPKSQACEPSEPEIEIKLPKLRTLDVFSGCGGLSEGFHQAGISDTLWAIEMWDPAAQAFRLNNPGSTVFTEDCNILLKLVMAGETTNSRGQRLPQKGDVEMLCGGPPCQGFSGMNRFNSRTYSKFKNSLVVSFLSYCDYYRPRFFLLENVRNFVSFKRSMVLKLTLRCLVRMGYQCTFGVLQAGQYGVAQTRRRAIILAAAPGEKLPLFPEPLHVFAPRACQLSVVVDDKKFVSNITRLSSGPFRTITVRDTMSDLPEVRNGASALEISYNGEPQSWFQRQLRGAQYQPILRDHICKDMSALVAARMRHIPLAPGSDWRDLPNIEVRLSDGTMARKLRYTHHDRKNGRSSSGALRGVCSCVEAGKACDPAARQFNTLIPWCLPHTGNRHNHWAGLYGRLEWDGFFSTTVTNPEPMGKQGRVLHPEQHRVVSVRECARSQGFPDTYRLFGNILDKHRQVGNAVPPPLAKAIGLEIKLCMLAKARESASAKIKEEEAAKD
HCV NS3 hel inh: inhibitors of HCV NS3 helicase, primary screen, biochemical, Cy5 molecular beacon fluorescence | NS3 helicase DNA unwinding | Hepatitis C virus NS3 helicase | inhibition, % at 10.9 µM | 0.56% of 290,000 active;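 active = inhibition above the mean of all tested compounds plus 3 SD, set per campaign, cut at about 35% in these data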;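 note: 0% = DMSO wells and 100% = thioflavine S control wells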
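Measured by: Cy5 fluorescence, 0 and 60 min reads / Assay system: NS3 helicase fragment of HCV / Control set: low DMSO, high thioflavine S at 110 µM / Times: 1 h reaction at 25 °C, ATP-initiated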
SUMO1 PPI mod: modulators of SUMO1 protein-protein interactions, primary screen, biochemical, uHTS; Small ubiquitin-related modifier 1 (Homo sapiens), P63165; SUMO1 binding to a labelled peptide, TR-FRET, 1 h; inhibition, % at 20 µM; 0.33% of 360,000 active; in the data active = inhibition above about 37%
Active calls of the source: *; u = inconclusive; x = no result given.

SMILES	MBD2 DNA inh	UHRF1 MBD2 ctr	Pemphigus Ab inh	DNMT1 inh	HCV NS3 hel inh	SUMO1 PPI mod
C[C@@H]1CCCCO[C@@H](CN(C)C(=O)CCC(F)(F)F)[C@@H](C)CN([C@H](C)CO)C(=O)c2cc(NS(=O)(=O)c3cccs3)ccc2O1	6	22*	x	x	x	x
O=C1CC(N2CCC(c3nc4ccccc4o3)CC2)C(=O)N1Cc1cccs1 (stereo not given)	4	2	106	-3	6	57*
O=C(Cn1cc(SCc2ccccc2Cl)c2ccccc21)N1CCOCC1	9	24*	113	-14	-13	-4
Cc1ccc(S(=O)(=O)N(CC(=O)N=Nc2c(O)[nH]c3ccccc23)c2cccc(C)c2)cc1	7	-1	85*	-6	9	-4
CN(C)c1ccc(S(=O)(=O)N2CCCCC2)cc1NC(=O)C1=COCCO1	-1	-1	106	0	5	35
COc1c(C)cccc1C(=O)Nc1ccc(N2CCN(C(=O)c3ccccc3C)CC2)cc1	3	27*	102	1	-16	2
O=C(O)CCCNc1n[nH]c(=O)[nH]c1=O	1	26*	104	0	-2	3
COc1ccc(C(=O)N/N=C/c2cc(Br)ccc2O)cc1OC	4	0	96	3	4	-22
COc1ccc(-c2sc3cc(OC)c(OC)cc3c2C#CCO)cc1	7	22*	87	-8	x	-3
CC(C)CCc1c(O)nc(SCC(=O)N2CCCCCC2)[nH]c1=O	2	1	99	0	5	2
COCCCN(C(=O)c1cc(-c2ccco2)nc2ccccc12)c1c(N)n(Cc2ccccc2)c(=O)[nH]c1=O	12	23*	105	30	x	-4
CCN(CC)S(=O)(=O)c1cc(C(=O)OCC(=O)Nc2c(F)cccc2F)ccc1F	-3	-1	105	0	-2	0
Cc1cc(N2CCN(C(c3ccnc4ccccc34)c3nnnn3-c3c(C)cccc3C)CC2)c2ccccc2n1 (stereo not given)	3	24*	x	x	x	4
CCc1ccc(NC(=O)c2ccccc2Br)cc1	-5	-1	105	-2	-4	0
COc1ccc(Cc2nnc(NC(=O)c3ccc(C)cc3)s2)cc1OC	0	3	94	2	2	-3
O=C(COc1ncnc2sccc12)N1CCN(C(=O)c2ccco2)CC1	4	5	x	35	-1	47*
CCOC(=O)c1ccccc1NC(=O)CN1CCC(n2nnc3cc(C(F)(F)F)ccc32)CC1	1	0	114	5	9	61*
COc1ccc(-n2nc3c(c2NC(=O)CBr)CSC3)cc1	1	0	x	-7	-4	0
CC(c1ccco1)N(C(=O)c1ccccc1NS(=O)(=O)c1cc([N+](=O)[O-])ccc1Cl)c1ccccn1 (stereo not given)	6	26*	109	16	2	-18
C[C@H]1CN([C@@H](C)CO)S(=O)(=O)c2ccc(Br)cc2O[C@H]1CN(C)C(=O)c1cccnc1	3	24*	101	4	x	1
Cn1c(=O)c2c(-c3ccccc3)n(-c3ccc(N)cc3)cc2n(C)c1=O	-2	15	x	40	x	42*
Nc1ccc2ncccc2c1N	2	0	89	-6	x	45*
O=C(N/N=C/c1ccc([N+](=O)[O-])o1)c1sc2ccccc2c1Cl	-1	-3	82*	-1	13	-4
C/C=C1\NC(=O)[C@H](C)NC(=O)[C@@H](NC(=O)[C@H](Cc2ccc(O)cc2)NC(=O)[C@@H](NC(=O)/C(C)=C/C)C(C)C)[C@@H](C)OC(=O)[C@H](CCCc2ccc(O)cc2)NC(=O)[C@@H](CCC(=O)OC)NC1=O	0	1	x	-6	x	25
CN(Cc1ccccc1)C(=O)COC(=O)/C=C/c1ccco1	0	1	123	32	25	-12
SMILES	MBD2 DNA inh	UHRF1 MBD2 ctr	Pemphigus Ab inh	DNMT1 inh	HCV NS3 hel inh	SUMO1 PPI mod
COc1ccccc1CCC(=O)NNC(=O)Cn1nc(C)cc1C	-3	0	99	2	x	0
O=C(COC(=O)CSc1ccc(F)cc1)NCc1ccco1	2	1	x	-4	x	1
CCCOc1cccc(C(=O)Nc2cccc3ncccc23)c1	5	0	113	1	1	-1
Fc1cccc(Cl)c1CNC(c1ccccc1)c1ccccc1	-4	58*	85	4	2	1
Cc1ccc(S(=O)(=O)N2CCC(C(=O)NC3CCCCC3C)CC2)cc1 (stereo not given)	3	6	x	0	8	-1
CN(C)CCNC(=O)c1ccccc1	2	0	95	-3	-2	-3
Cc1c(C(Nc2ccccn2)c2ccccc2)c(=O)n(-c2ccccc2)n1C (stereo not given)	8	22*	x	3	-10	-1
CCCC(=O)NC(NC1CCS(=O)(=O)C1)C(Cl)(Cl)Cl (stereo not given)	-1	-1	60	-1	-10	-1
Cc1cc2c(SCC(=O)Nc3cccc(O)c3)ncnc2s1	9	16	376	70*	x	22
O=C(CCCCCNC(=O)c1ccccc1)N/N=C/c1ccc(O)cc1O	11	21*	113	0	1	2
O/N=C1\CCCCc2ccccc21	1	-1	100	0	3	0
O=S(=O)(c1ccc2c(c1)OCO2)N1CCN(c2nnnn2-c2ccccc2)CC1	-3	-1	100	4	-5	-2
O=C(N/N=C/c1ccccn1)c1sc2ccccc2c1Cl	4	-6	95	-2	4	-20
CCCN1CCc2c(sc(NC(=S)NC(=O)c3ccccc3)c2C#N)C1	15*	17	92	1	-62	-23
Cc1cc(NC(=O)c2cc(C)on2)no1	-5	1	98	1	4	1
O=C(COc1ccc(OCc2ccccc2)cc1)NN=C1CCCC1	13	34*	107	1	-3	-3
CCN(C(=O)COC(=O)c1cc2c(s1)CCCCC2)C1CCS(=O)(=O)C1 (stereo not given)	5	0	116	2	-2	3
